The text below walks through data of PMC8897028 (Acta Pharmaceutica Sinica. B, 2021).

Common to all, as to type: cell-based
One test concerns the target T1, mTRPV3 T636A (Mus musculus, UniProt Q8K424, T636A).
T1 sequence (Q8K424 1-791 T636A): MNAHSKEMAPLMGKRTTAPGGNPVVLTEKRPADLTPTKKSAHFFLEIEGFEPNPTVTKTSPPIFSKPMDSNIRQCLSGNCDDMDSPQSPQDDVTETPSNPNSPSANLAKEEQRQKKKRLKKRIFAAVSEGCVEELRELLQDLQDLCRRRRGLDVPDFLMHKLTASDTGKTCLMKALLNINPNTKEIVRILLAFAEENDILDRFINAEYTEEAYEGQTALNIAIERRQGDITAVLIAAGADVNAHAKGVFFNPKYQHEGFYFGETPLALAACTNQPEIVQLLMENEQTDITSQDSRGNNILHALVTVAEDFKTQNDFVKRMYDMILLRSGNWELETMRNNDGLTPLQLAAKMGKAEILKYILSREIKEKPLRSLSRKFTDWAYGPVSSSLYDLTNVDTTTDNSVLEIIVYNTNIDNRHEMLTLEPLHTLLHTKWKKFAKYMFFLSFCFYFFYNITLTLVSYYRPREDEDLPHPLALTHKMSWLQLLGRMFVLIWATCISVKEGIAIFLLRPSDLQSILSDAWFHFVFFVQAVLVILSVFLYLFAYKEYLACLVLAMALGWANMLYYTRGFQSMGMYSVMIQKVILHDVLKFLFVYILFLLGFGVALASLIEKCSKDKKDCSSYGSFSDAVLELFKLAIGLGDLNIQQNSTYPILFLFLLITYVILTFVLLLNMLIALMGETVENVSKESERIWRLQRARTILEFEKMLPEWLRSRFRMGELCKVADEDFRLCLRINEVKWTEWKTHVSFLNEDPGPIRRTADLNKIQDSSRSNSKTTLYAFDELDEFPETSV
Briefly: whole-cell patch-clamp of mTRPV3 T636A mutant in HEK293 cells. The following applies: compound 50 μmol/L; 2-APB; compared with WT mTRPV3. The essentials:
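Mouse Trpv3 point mutants were made by site-directed mutagenesis, sequence-verified, and transiently expressed in HEK293 cells alongside wild-type mTRPV3. Whole-cell ramp recordings (−100 to +100 mV, 500 ms, holding 0 mV) were made at 22–24 °C. Currents were activated by 2-APB, and inhibition by 50 μmol/L test compound in the presence of 2-APB was compared with wild type; n = 3–8.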

A further test deals with hTRPV4 (Homo sapiens, UniProt Q9HBA0). Briefly: whole-cell patch-clamp of TRPV4 currents in HEK293 cells. The note with it: compound 50 μmol/L; current elicited by 100 nmol/L GSK1016790A. An outline of the steps: (§1)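 Human channel cDNAs were transiently transfected into HEK293 cells with Lipofectamine 2000. EGFP-positive cells were recorded whole-cell 18 h later at 22–24 °C with ~4.0 MΩ fire-polished pipettes. Cells were held at 0 mV with 500-ms ramps from −100 to +100 mV every 2 s. Test compound in perfusion solution was co-applied with agonist, and average current inhibition was summarised; n = 4–6.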
In general terms: In patch-clamp work, channel activity is measured electrically.

In a further test the target is T2, mTRPV3 H426A (Mus musculus, UniProt Q8K424, H426A).
T2 sequence (Q8K424 1-791 H426A): T1 sequence (Q8K424 1-791 T636A) with H426A, A636T
The experiment in a line: whole-cell patch-clamp of mTRPV3 H426A mutant in HEK293 cells. The note with it: compound 100 µmol/L; carvacrol 300 μmol/L. An outline of the steps:
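The sequence-confirmed site-directed mTRPV3 mutant was transiently expressed in HEK293 cells, and EGFP-positive cells were recorded whole-cell 18 h post-transfection. Cells were held at 0 mV with 500-ms ramps from −100 to +100 mV every 2 s, at 22–24 °C. Compounds were diluted in perfusion solution.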

For another test, the target named is hTRPA1 (Homo sapiens, UniProt O75762). Briefly: whole-cell patch-clamp of TRPA1 currents in HEK293 cells. The note with it: compound 50 μmol/L; current evoked by AITC 300 μmol/L. An outline of the steps:
as §1

Positions count from the first letter of the chain named.

Chain of hTRPV4 (Q9HBA0 whole entry, the tested form may be a part): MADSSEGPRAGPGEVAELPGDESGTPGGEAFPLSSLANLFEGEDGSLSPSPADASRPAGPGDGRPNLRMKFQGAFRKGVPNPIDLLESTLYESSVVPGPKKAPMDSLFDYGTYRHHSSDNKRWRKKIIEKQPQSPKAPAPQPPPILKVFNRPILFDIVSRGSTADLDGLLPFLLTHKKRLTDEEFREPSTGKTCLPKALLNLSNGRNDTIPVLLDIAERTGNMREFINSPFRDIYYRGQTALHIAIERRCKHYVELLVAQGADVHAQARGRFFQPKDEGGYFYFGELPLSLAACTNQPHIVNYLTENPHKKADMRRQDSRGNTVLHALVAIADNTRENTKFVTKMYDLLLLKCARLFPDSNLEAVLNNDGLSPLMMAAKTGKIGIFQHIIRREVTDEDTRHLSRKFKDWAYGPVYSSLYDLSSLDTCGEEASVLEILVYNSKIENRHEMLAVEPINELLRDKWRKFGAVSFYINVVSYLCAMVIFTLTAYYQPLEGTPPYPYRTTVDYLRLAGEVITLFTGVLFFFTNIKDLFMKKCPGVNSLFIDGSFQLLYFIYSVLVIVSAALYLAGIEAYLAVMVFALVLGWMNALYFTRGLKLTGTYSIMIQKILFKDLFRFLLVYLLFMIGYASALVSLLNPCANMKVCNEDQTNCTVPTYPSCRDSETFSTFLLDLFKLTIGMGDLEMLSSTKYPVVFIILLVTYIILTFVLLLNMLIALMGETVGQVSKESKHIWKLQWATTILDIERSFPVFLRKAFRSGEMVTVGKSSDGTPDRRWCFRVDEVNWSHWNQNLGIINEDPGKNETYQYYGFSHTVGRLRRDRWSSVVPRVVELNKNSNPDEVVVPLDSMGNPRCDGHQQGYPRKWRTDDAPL
Chain of hTRPA1 (O75762 whole entry): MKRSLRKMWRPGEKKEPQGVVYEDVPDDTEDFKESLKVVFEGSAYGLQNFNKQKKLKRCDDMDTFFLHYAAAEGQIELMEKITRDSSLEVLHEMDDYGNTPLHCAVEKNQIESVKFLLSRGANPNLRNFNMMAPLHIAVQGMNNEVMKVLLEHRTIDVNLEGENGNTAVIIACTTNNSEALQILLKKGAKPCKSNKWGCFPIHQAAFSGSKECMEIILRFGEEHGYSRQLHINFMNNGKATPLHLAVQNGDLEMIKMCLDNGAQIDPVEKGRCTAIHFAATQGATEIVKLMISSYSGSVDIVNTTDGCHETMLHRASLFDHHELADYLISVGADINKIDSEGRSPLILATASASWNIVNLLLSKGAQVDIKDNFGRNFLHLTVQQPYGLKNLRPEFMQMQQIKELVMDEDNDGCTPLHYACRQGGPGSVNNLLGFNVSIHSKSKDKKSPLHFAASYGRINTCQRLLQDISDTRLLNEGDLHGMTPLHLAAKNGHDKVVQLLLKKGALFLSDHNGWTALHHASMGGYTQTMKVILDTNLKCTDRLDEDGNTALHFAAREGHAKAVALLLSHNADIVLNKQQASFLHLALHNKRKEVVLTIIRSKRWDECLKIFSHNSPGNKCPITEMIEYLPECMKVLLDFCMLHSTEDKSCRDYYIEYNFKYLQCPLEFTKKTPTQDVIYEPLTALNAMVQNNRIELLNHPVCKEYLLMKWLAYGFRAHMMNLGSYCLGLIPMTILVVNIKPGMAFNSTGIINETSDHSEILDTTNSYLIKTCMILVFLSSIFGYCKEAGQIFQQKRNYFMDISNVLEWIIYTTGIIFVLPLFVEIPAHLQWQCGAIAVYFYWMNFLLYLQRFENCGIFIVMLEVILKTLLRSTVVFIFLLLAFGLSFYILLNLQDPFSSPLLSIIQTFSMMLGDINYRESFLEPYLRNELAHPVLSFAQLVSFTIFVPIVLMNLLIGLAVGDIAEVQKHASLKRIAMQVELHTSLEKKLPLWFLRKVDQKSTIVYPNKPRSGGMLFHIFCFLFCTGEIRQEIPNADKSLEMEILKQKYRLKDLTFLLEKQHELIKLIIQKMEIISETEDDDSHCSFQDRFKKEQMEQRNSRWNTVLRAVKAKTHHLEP

Consider `O=C(/C=C/c1ccc(O)c(O)c1)O[C@@H]1C[C@](O)(C(=O)O)C[C@@H](OC(=O)/C=C/c2ccc(O)c(O)c2)[C@H]1O` [IAA, isochlorogenic acid A], for which, at mTRPV3 T636A, the “effect of mutation on compound-induced inhibition of mTRPV3 currents” value is listed as “markedly reduced”. Moreover, the “inhibition of TRPV4 current” value against hTRPV4 is given as “no inhibitory effect”. Further, the “inhibition of carvacrol-mediated H426A mutant currents” value against mTRPV3 H426A is “markedly inhibited”. The “inhibition of TRPA1 current” value on hTRPA1 is “no inhibitory effect”.

Regarding `O=C(/C=C/c1ccc(O)c(O)c1)O[C@@H]1[C@H](O)C[C@@](O)(C(=O)O)C[C@H]1OC(=O)/C=C/c1ccc(O)c(O)c1` [IAB, isochlorogenic acid B], on mTRPV3 T636A, the “effect of mutation on compound-induced inhibition of mTRPV3 currents” value was “markedly reduced”. Besides, the “inhibition of TRPV4 current” value against hTRPV4 is “no inhibitory effect”. Also, on mTRPV3 H426A, the “inhibition of carvacrol-mediated H426A mutant currents” value is “markedly inhibited”. Further, the “inhibition of TRPA1 current” value on hTRPA1 was “no inhibitory effect”.
